In ChEMBL document CHEMBL1145996 (J Med Chem, 2003):
The source made the active and inactive calls. The rule behind the calls is not given here.

What was measured:
Type in all cases: functional, organism-based
Leishmania donovani [1] = assay: Antileishmanial activity of compound against leishmania donovani was determined in luciferase assay; Not active
Plasmodium falciparum [2] = assay: In vitro antimalarial activity against chloroquine-resistant Plasmodium falciparum W2 Indochina
In short: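 Asynchronous P. falciparum cultures (2% hematocrit, 2% parasitemia) given compound dilutions in DMSO or RPMI-1640, incubated 48 h at 37°C under 90% N2/5% CO2/5% O2 in humidified chamber. Growth read as parasite lactate dehydrogenase activity with Malstat reagent. At least six concentrations, each in duplicate; medium and RBC controls on each plate.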

Plasmodium falciparum [3] = assay: In vitro antimalarial activity against chloroquine-sensitive Plasmodium falciparum D6 Sierra Leone
Leishmania donovani [4] = assay: Antileishmanial activity of compound against leishmania donovani was determined in luciferase assay
In short: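 Transgenic Leishmania donovani promastigotes expressing firefly luciferase, 2×10^6 cell/mL, exposed to compound dilutions in 96-well plates at 26°C for 72 h; growth read by luciferase luminescence (Steady Glo). At least six concentrations, each in duplicate; mean values used for growth inhibition curves and IC50. Pentamidine and amphotericin B as standards.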

Row | Compound | NA (Leishmania donovani [1]) | IC50 (Plasmodium falciparum [2]) [nM] | IC50 (Plasmodium falciparum [3]) [nM] | IC50 (Leishmania donovani [4]) [nM]
1 | C[C@@H]1CC[C@H]2[C@@H](CCCc3ccc(C(F)(F)F)cc3)CO[C@@H]3O[C@@]4(C)CC[C@@H]1[C@]32O4 | inactive |  |  | 
2 | C[C@@H]1CC[C@H]2[C@@H](CCCc3ccc(S(C)(=O)=O)cc3)C(=O)O[C@@H]3O[C@@]4(C)CC[C@@H]1[C@]32O4 | inactive |  |  | 
3 | C[C@@H]1CC[C@H]2[C@H](CCCc3cc(C(F)(F)F)cc(C(F)(F)F)c3)C(=O)O[C@@H]3O[C@@]4(C)CC[C@@H]1[C@]32OO4 | inactive | 8.2 | 12.6 | 
4 | CC1(C)OO[C@]23CCCC[C@H]2[C@@H](CC(=O)O)C(=O)O[C@@H]3O1 | inactive |  |  | 
5 | C[C@@H]1CC[C@H]2[C@@H](CCC#N)C(=O)O[C@@H]3O[C@@]4(C)CCC1[C@]32OO4 (stereo partly specified) |  | 14.9 | 14.9 | 38900
6 | C[C@@H]1CC[C@H]2[C@@H](CCCc3ccc(N(C)C)cc3)CO[C@@H]3O[C@@]4(C)CC[C@@H]1[C@]32OO4 |  | 14.3 | 16.5 | 36000
7 | CSc1ccc(CCC[C@H]2C(=O)O[C@@H]3O[C@@]4(C)CCC5[C@H](C)CC[C@@H]2[C@]53OO4)cc1 (stereo partly specified) |  | 50.8 | 43.9 | 1400
8 | C[C@@H]1CC[C@H]2[C@@H](CCCc3cccc(Cl)c3)CO[C@@H]3O[C@@]4(C)CC[C@@H]1[C@]32O4 | inactive |  |  | 
9 | C[C@@H]1CC[C@H]2[C@@H](C)C(=O)O[C@@H]3OC(C)(C)OO[C@@]32C1 | inactive |  |  | 
10 | C[C@@H]1CC[C@H]2[C@@H](C)C(=O)O[C@@H]3O[C@@]4(C)CC[C@@H]1[C@]32O4 | inactive |  |  | 
11 | C[C@@H]1CC[C@H]2[C@@H](CCCc3ccc(S(C)(=O)=O)cc3)C(=O)O[C@@H]3O[C@@]4(C)CCC1[C@]32OO4 (stereo partly specified) |  | 20 | 30.1 | 53800
12 | C[C@@H]1CC[C@H]2[C@@H](CCCc3cc(C(F)(F)F)cc(C(F)(F)F)c3)C(=O)O[C@@H]3O[C@@]4(C)CC[C@@H]1[C@]32O4 | inactive |  |  | 
13 | C[C@@H]1CC[C@H]2[C@@H](CCCc3ccc(O)cc3)C(=O)O[C@@H]3O[C@@]4(C)CC[C@@H]1[C@]32OO4 |  | 4.7 | 7.9 | 44700
14 | C[C@@H]1CC[C@H]2[C@@H](CCCc3cc(C(F)(F)F)cc(C(F)(F)F)c3)C(O)O[C@@H]3O[C@@]4(C)CC[C@@H]1[C@]32OO4 (stereo partly specified) | inactive |  |  | 
